Converted amounts (≈) assume the structure as drawn.
How the values were obtained:
Format in all cases: functional
[1] = system: Candida albicans; assay: Antifungal activity against Candida albicans SC5314 by micro-broth dilution method
In short: (§1)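 MIC80 determined by broth microdilution following NCCLS methods. C. albicans SC5314 and Y0109 and C. neoformans BLS108 served as quality-control strains and were included in every assay. Fluconazole, itraconazole, voriconazole and amphotericin B were run as positive controls.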

[2] = system: Candida albicans; assay: Antifungal activity against Candida albicans Y0109 by micro-broth dilution method; in short: as §1
[3] = system: Candida tropicalis; assay: Antifungal activity against Candida tropicalis by micro-broth dilution method; in short: as §1
[4] = system: Candida parapsilosis; assay: Antifungal activity against Candida parapsilosis by micro-broth dilution method; conditions: Lodderomyces parapsilosis; in short: as §1
[5] = system: Kluyveromyces marxianus; assay: Antifungal activity against Candida kefyr by micro-broth dilution method
[6] = system: Cryptococcus neoformans; assay: Antifungal activity against Cryptococcus neoformans BLS108 by micro-broth dilution method; in short: as §1
[7] = system: Trichophyton rubrum; assay: Antifungal activity against Trichophyton rubrum by micro-broth dilution method; in short: as §1
[8] = system: Aspergillus fumigatus; assay: Antifungal activity against Aspergillus fumigatus by micro-broth dilution method; in short: as §1

Row | Compound | MIC80 [1] [µg/mL] | MIC80 [2] [µg/mL] | MIC80 [3] [µg/mL] | MIC80 [4] [µg/mL] | MIC80 [5] [µg/mL] | MIC80 [6] [µg/mL] | MIC80 [7] [µg/mL] | MIC80 [8] [µg/mL]
1 | O=C(/C=C/c1cccc(Br)c1)Nc1ccc(-n2cnn(CC(O)(Cn3cncn3)c3ccc(F)cc3F)c2=O)cc1 (single isomer, unassigned) | 1 (≈ 1.61 µM) | 1 (≈ 1.61 µM) | 1 (≈ 1.61 µM) | 16 (≈ 25.7 µM) | > 64 | 16 (≈ 25.7 µM) | > 64 | > 64
2 | COc1ccc(/C=C/C(=O)Nc2ccc(-n3cnn(CC(O)(Cn4cncn4)c4ccc(F)cc4F)c3=O)cc2)cc1 (single isomer, unassigned) | 4 (≈ 6.97 µM) | > 64 | > 64 | > 64 | > 64 | > 64 | > 64 | > 64
3 | O=C(/C=C/c1ccc(Cl)c(Cl)c1)Nc1ccc(-n2cnn(CC(O)(Cn3cncn3)c3ccc(F)cc3F)c2=O)cc1 (single isomer, unassigned) | 4 (≈ 6.53 µM) | 4 (≈ 6.53 µM) | 4 (≈ 6.53 µM) | 64 (≈ 105 µM) | > 64 | > 64 | > 64 | > 64
4 | O=C(Nc1ccc(-n2cnn(CC(O)(Cn3cncn3)c3ccc(F)cc3F)c2=O)cc1)c1ccc(F)cc1 (single isomer, unassigned) | 0.0625 (≈ 0.117 µM) | 1 (≈ 1.87 µM) | 0.0625 (≈ 0.117 µM) | 0.0625 (≈ 0.117 µM) | 4 (≈ 7.47 µM) | 64 (≈ 120 µM) | 16 (≈ 29.9 µM) | > 64
5 | O=C(/C=C/c1ccc(Br)cc1)Nc1ccc(-n2cnn(CC(O)(Cn3cncn3)c3ccc(F)cc3F)c2=O)cc1 (single isomer, unassigned) | 1 (≈ 1.61 µM) | 4 (≈ 6.43 µM) | > 64 | 1 (≈ 1.61 µM) | > 64 | > 64 | > 64 | > 64
6 | Cc1ccc(C(=O)Nc2ccc(-n3cnn(CC(O)(Cn4cncn4)c4ccc(F)cc4F)c3=O)cc2)cc1 (single isomer, unassigned) | 0.0625 (≈ 0.118 µM) | 0.0625 (≈ 0.118 µM) | 1 (≈ 1.88 µM) | 0.25 (≈ 0.47 µM) | 16 (≈ 30.1 µM) | > 64 | > 64 | > 64
7 | COc1cccc(C(=O)Nc2ccc(-n3cnn(CC(O)(Cn4cncn4)c4ccc(F)cc4F)c3=O)cc2)c1 (single isomer, unassigned) | 0.0625 (≈ 0.114 µM) | 0.0625 (≈ 0.114 µM) | 1 (≈ 1.83 µM) | 0.0625 (≈ 0.114 µM) | 16 (≈ 29.2 µM) | > 64 | > 64 | > 64
8 | C[C@@H]1[C@H](O)[C@@H](C)/C=C/C=C/C=C/C=C/C=C/C=C/C=C/[C@H](O[C@@H]2O[C@H](C)[C@@H](O)[C@H](N)[C@@H]2O)C[C@@H]2O[C@](O)(C[C@@H](O)C[C@@H](O)[C@H](O)CC[C@@H](O)C[C@@H](O)CC(=O)O[C@H]1C)C[C@H](O)[C@H]2C(=O)O [AMPHOTERICIN B] | 0.25 (≈ 0.271 µM) | 0.25 (≈ 0.271 µM) | 1 (≈ 1.08 µM) | 0.25 (≈ 0.271 µM) | 0.25 (≈ 0.271 µM) | 1 (≈ 1.08 µM) | 4 (≈ 4.33 µM) | 1 (≈ 1.08 µM)
9 | Cc1cccc(C(=O)Nc2ccc(-n3cnn(CC(O)(Cn4cncn4)c4ccc(F)cc4F)c3=O)cc2)c1 (single isomer, unassigned) | 0.0625 (≈ 0.118 µM) | 0.0625 (≈ 0.118 µM) | 1 (≈ 1.88 µM) | 0.0625 (≈ 0.118 µM) | > 64 | > 64 | > 64 | > 64
10 | COc1ccc(/C=C/C(=O)Nc2ccc(-n3cnn(CC(O)(Cn4cncn4)c4ccc(F)cc4F)c3=O)cc2)cc1OC (single isomer, unassigned) | 1 (≈ 1.66 µM) | 1 (≈ 1.66 µM) | 1 (≈ 1.66 µM) | 4 (≈ 6.63 µM) | > 64 | > 64 | > 64 | > 64
11 | O=C(/C=C/c1ccccc1F)Nc1ccc(-n2cnn(CC(O)(Cn3cncn3)c3ccc(F)cc3F)c2=O)cc1 (single isomer, unassigned) | 1 (≈ 1.78 µM) | 1 (≈ 1.78 µM) | 4 (≈ 7.12 µM) | 4 (≈ 7.12 µM) | > 64 | > 64 | > 64 | > 64
12 | CCC(C)n1ncn(-c2ccc(N3CCN(c4ccc(OCC5COC(Cn6cncn6)(c6ccc(Cl)cc6Cl)O5)cc4)CC3)cc2)c1=O (stereo not given) [ITRACONAZOLE] | 0.0625 (≈ 0.0886 µM) | 0.0625 (≈ 0.0886 µM) | 0.0625 (≈ 0.0886 µM) | 0.0625 (≈ 0.0886 µM) | 0.0625 (≈ 0.0886 µM) | 0.0625 (≈ 0.0886 µM) | 0.0625 (≈ 0.0886 µM) | 0.0625 (≈ 0.0886 µM)
13 | Cc1ccc(/C=C/C(=O)Nc2ccc(-n3cnn(CC(O)(Cn4cncn4)c4ccc(F)cc4F)c3=O)cc2)cc1 (single isomer, unassigned) | 1 (≈ 1.79 µM) | 4 (≈ 7.17 µM) | 4 (≈ 7.17 µM) | > 64 | > 64 | > 64 | > 64 | > 64
14 | Cc1cccc(/C=C/C(=O)Nc2ccc(-n3cnn(CC(O)(Cn4cncn4)c4ccc(F)cc4F)c3=O)cc2)c1C (single isomer, unassigned) | 1 (≈ 1.75 µM) | 4 (≈ 7 µM) | 16 (≈ 28 µM) | > 64 | > 64 | > 64 | > 64 | > 64
15 | O=C(/C=C/c1cccc([N+](=O)[O-])c1)Nc1ccc(-n2cnn(CC(O)(Cn3cncn3)c3ccc(F)cc3F)c2=O)cc1 (single isomer, unassigned) | 0.00024 (≈ 0.000408 µM) | 0.00024 (≈ 0.000408 µM) | 0.25 (≈ 0.425 µM) | 0.0039 (≈ 0.00663 µM) | 16 (≈ 27.2 µM) | > 64 | 64 (≈ 109 µM) | > 64
16 | Cc1ccc(C(=O)Nc2ccc(-n3cnn(CC(O)(Cn4cncn4)c4ccc(F)cc4F)c3=O)cc2)c(C)c1 (single isomer, unassigned) | 0.0625 (≈ 0.115 µM) | 0.0625 (≈ 0.115 µM) | 1 (≈ 1.83 µM) | 0.0625 (≈ 0.115 µM) | 64 (≈ 117 µM) | > 64 | > 64 | > 64
17 | Cc1ccccc1C(=O)Nc1ccc(-n2cnn(CC(O)(Cn3cncn3)c3ccc(F)cc3F)c2=O)cc1 (single isomer, unassigned) | 0.25 (≈ 0.47 µM) | 0.0625 (≈ 0.118 µM) | 1 (≈ 1.88 µM) | 0.0156 (≈ 0.0293 µM) | > 64 | > 64 | > 64 | > 64
18 | Cc1ccc(C(=O)Nc2ccc(-n3cnn(CC(O)(Cn4cncn4)c4ccc(F)cc4F)c3=O)cc2)cc1C (single isomer, unassigned) | 0.25 (≈ 0.458 µM) | 0.25 (≈ 0.458 µM) | 0.25 (≈ 0.458 µM) | 0.25 (≈ 0.458 µM) | 4 (≈ 7.33 µM) | 64 (≈ 117 µM) | > 64 | > 64
19 | O=C(/C=C/c1ccccc1[N+](=O)[O-])Nc1ccc(-n2cnn(CC(O)(Cn3cncn3)c3ccc(F)cc3F)c2=O)cc1 (single isomer, unassigned) | 1 (≈ 1.7 µM) | 1 (≈ 1.7 µM) | 1 (≈ 1.7 µM) | 1 (≈ 1.7 µM) | > 64 | > 64 | > 64 | > 64
20 | CC(C)c1ccc(C(=O)Nc2ccc(-n3cnn(CC(O)(Cn4cncn4)c4ccc(F)cc4F)c3=O)cc2)cc1 (single isomer, unassigned) | 4 (≈ 7.15 µM) | 4 (≈ 7.15 µM) | 4 (≈ 7.15 µM) | 4 (≈ 7.15 µM) | > 64 | > 64 | > 64 | > 64
